Experimental findings from ChEMBL document CHEMBL1649367, “Anti-breast cancer activity of some novel 1,2-dihydropyridine, thiophene and thiazole derivatives” (Eur J Med Chem, 2011) are described below.

Assay [1] has as its system MCF7. As to the kind of experiment: Cytotoxicity against human MCF7 cells assessed as cell surviving fraction at 25 uM after 48 hrs by SRB assay. Format: functional. An outline of the steps:
(§1)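 MCF7 cells were seeded at 10⁴ cells/well and allowed to attach for 24 h. Compounds in DMSO were added at 10, 25, 50 and 100 µM, in triplicate wells, for 48 h at 37 °C under 5% CO₂. Cells were fixed and stained 30 min with 0.4% SRB in 1% acetic acid, and dye was recovered in Tris-EDTA for absorbance. IC50 came from the surviving-fraction curve; values are means of three experiments ± SE.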

Assay [2] relates to MCF7. As to the kind of experiment: Cytotoxicity against human MCF7 cells assessed as cell surviving fraction at 10 uM after 48 hrs by SRB assay. Format: functional. An outline of the steps:
as §1
A general note: Sulforhodamine B stains cellular protein and so reports cell mass.

The subject of assay [3] is MCF7. As to the kind of experiment: Cytotoxicity against human MCF7 cells assessed as cell surviving fraction at 100 uM after 48 hrs by SRB assay. The assay is classed as functional. An outline of the steps:
as §1

The test system of assay [4] is MCF7. As to the kind of experiment: Cytotoxicity against human MCF7 cells after 48 hrs by SRB assay. Format: functional, cell-based. An outline of the steps:
as §1

For assay [5], the system named is MCF7. As to the kind of experiment: Cytotoxicity against human MCF7 cells assessed as cell surviving fraction at 50 uM after 48 hrs by SRB assay. The assay is classed as functional. An outline of the steps: as §1
Setting [6] is: Homo sapiens, MCF7, 48 h, read-out: IC50.

For the compound `C/C(=N\NC(=O)CC#N)c1ccc(S(=O)(=O)N2CCCCC2)cc1`, the Activity came out at 0.666 with MCF7 [1], 0.944 with MCF7 [2], 0.511 in the assay on MCF7 [3] and 0.44 with MCF7 [5]. For the same compound, in the assay with MCF7 [4] (setting [6]), the IC50 came out at 44.2 µM.
Regarding `CCOC(=O)c1c(-c2ccc(C)cc2)c(C#N)c(=O)n(/N=C(\C)c2ccc(S(=O)(=O)N3CCCCC3)cc2)c1N`, the Activity in the assay with MCF7 [1] was found to be 0.677; in the assay with MCF7 [2], 0.911; with MCF7 [3] it was 0.581; in the assay on MCF7 [5], 0.652. The IC50 in the assay with MCF7 [4] (setting [6]) amounted to 37.9 µM.
As to `CCOC(=O)c1c(-c2ccc(O)cc2)c(C#N)c(=O)n(/N=C(\C)c2ccc(S(=O)(=O)N3CCCCC3)cc2)c1N`, the Activity in the assay on MCF7 [1] was found to be 0.647; with MCF7 [2], 0.925; with MCF7 [3], 0.641; with MCF7 [5], 0.681. For the same compound, the IC50 with MCF7 [4] (setting [6]) is 25.5 µM.
Consider `CCOC(=O)c1c(-c2ccc(OC)cc2)c(C#N)c(=O)n(/N=C(\C)c2ccc(S(=O)(=O)N3CCCCC3)cc2)c1N`, for which the Activity with MCF7 [1] amounted to 0.657; in the assay with MCF7 [2], 0.972; in the assay on MCF7 [3], 0.375; with MCF7 [5], 0.452. Moreover, the half-maximal inhibitory concentration (IC50) with MCF7 [4] (setting [6]) was 51.2 µM.
The like results for `CCOC(=O)c1c(-c2ccc(O)c(OC)c2)c(C#N)c(=O)n(/N=C(\C)c2ccc(S(=O)(=O)N3CCCCC3)cc2)c1N` were, in that order, 0.694, 0.921, 0.478, 0.621 and 38.7 µM.
The like results for `CCOC(=O)c1c(-c2ccc(N(C)C)cc2)c(C#N)c(=O)n(/N=C(\C)c2ccc(S(=O)(=O)N3CCCCC3)cc2)c1N` were, in that order, 0.745, 0.861, 0.407, 0.557 and 34.4 µM.
Consider `CCOC(=O)c1c(-c2ccc(Cl)cc2)c(C#N)c(=O)n(/N=C(\C)c2ccc(S(=O)(=O)N3CCCCC3)cc2)c1N`, for which the Activity with MCF7 [1] is on record as 0.723; with MCF7 [2] it was 0.818; with MCF7 [3] it was 0.553; in the assay on MCF7 [5] it was 0.622. Besides, the IC50 with MCF7 [4] (setting [6]) was 20.6 µM.
On to `C/C(=N\n1c(N)cc(N)c(C#N)c1=O)c1ccc(S(=O)(=O)N2CCCCC2)cc1`, for which the Activity in the assay on MCF7 [1] worked out at 0.298; with MCF7 [2], 0.371; in the assay on MCF7 [3] it was 0.394; in the assay on MCF7 [5], 0.416. In the assay with MCF7 [4] (setting [6]), the IC50 worked out at 36.4 µM.
Taken in the same sequence, the figures for `C/C(=N\n1c(O)cc(N)c(C#N)c1=O)c1ccc(S(=O)(=O)N2CCCCC2)cc1` were 0.54, 0.748, 0.437, 0.433 and 74.6 µM.
The like results for `C/C(=N\NC(=O)c1sc(N)c(C#N)c1N)c1ccc(S(=O)(=O)N2CCCCC2)cc1` were, in that order, 0.507, 0.588, 0.406, 0.451 and 49.3 µM.
Regarding `CCOC(=O)c1c(N)sc(C(=O)N/N=C(\C)c2ccc(S(=O)(=O)N3CCCCC3)cc2)c1N`, the Activity is 0.947 with MCF7 [1], 1.925 with MCF7 [2], 0.841 with MCF7 [3] and 0.981 in the assay on MCF7 [5]. Also, the IC50 result in the assay on MCF7 [4] (mcf7) is on record as “Not Active”.
With `C/C(=N\NC(=O)c1sc2c(c1N)CCC2)c1ccc(S(=O)(=O)N2CCCCC2)cc1`, the Activity in the assay with MCF7 [1] was 0.857; in the assay with MCF7 [2] it was 0.942; in the assay on MCF7 [3], 0.375; in the assay on MCF7 [5], 0.552. The IC50 with MCF7 [4] (setting [6]) was 75.3 µM.
Taken in the same sequence, the figures for `C/C(=N\NC(=O)c1sc2c(c1N)CCCC2)c1ccc(S(=O)(=O)N2CCCCC2)cc1` were 0.994, 0.971, 0.558, 0.621 and 87.8 µM.
For the compound `C/C(=N\NC(=O)c1sc(=S)n(-c2ccccc2)c1N)c1ccc(S(=O)(=O)N2CCCCC2)cc1`, the Activity with MCF7 [1] stood at 0.745; with MCF7 [2], 0.861; in the assay with MCF7 [3], 0.407; in the assay on MCF7 [5], 0.557. Also, in the assay with MCF7 [4] (setting [6]), the IC50 is 60.1 µM.
In the case of `COc1cccc2c1C(=O)c1c(O)c3c(c(O)c1C2=O)C[C@@](O)(C(=O)CO)C[C@@H]3O[C@H]1C[C@H](N)[C@H](O)[C@H](C)O1` [DOXORUBICIN], the Activity in the assay with MCF7 [2] was 0.721; with MCF7 [3] it was 0.494; in the assay with MCF7 [5], 0.461. For the same compound, the IC50 in the assay with MCF7 [4] (setting [6]) stood at 32 µM.

By IC50 is commonly meant the concentration that gives 50% inhibition.
